In ChEMBL document CHEMBL1129435, “Acyclic nucleotide analogs derived from 8-azapurines: synthesis and antiviral activity” (J Med Chem, 1996):
Values after ≈ are worked out from the molar mass of the structure shown.

Experiments:
Human alphaherpesvirus 2 = experiment: Antiviral activity in herpes simple virus-2 (HSV-2) Lyons strain in E6SM cell culture; format: functional, organism-based; conditions: Human alphaherpesvirus 2, E6SM
In short: (§1)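 Confluent cell monolayers in microtiter trays were inoculated with 100 CCID50 of virus. After 1 h adsorption the residual virus was removed. Cells were then incubated with serial compound concentrations (400, 200, 100, ... µg/mL). Cytopathicity was scored once it was complete in untreated infected controls. The value is the 50% inhibitory concentration, or the concentration reducing plaque formation by 50%, in µg/mL.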

Human alphaherpesvirus 3 [1] = experiment: Antiviral activity in TK+ varicella zoster virus (VZV) OKA strain in HEL cell culture; format: functional, organism-based; conditions: Human alphaherpesvirus 3, HEL
[2] = test system: Moloney murine sarcoma virus; experiment: Compound was tested for anti-retroviral activity against moloney murine sarcoma virus (MSV) in murine C3H/3T3 embryo fibroblast cell culture; format: functional, organism-based
In short: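 C3H/3T3 fibroblasts were seeded at 5 × 10⁵ cells/mL. After 24 h they were infected with 80 focus-forming units of MSV for 90-120 min at 37 °C; the virus came from tumours induced by intramuscular inoculation of 3-day-old NMRI mice. The medium was then replaced with fresh medium containing various compound concentrations. Transformation was scored microscopically after 6 days.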

[3] = test system: Human immunodeficiency virus 1; experiment: Inhibition of human immunodeficiency virus-1 (HIV-1) induced cytopathicity in CEM cells; format: functional, organism-based; conditions: Human immunodeficiency virus 1, CCRF-CEM
In short: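 CEM cells (~3 × 10⁵ cells/mL) were infected with HIV-1(IIIB) at 100 CCID50 per µL. Infected cells were plated with compound dilutions and incubated 4 days at 37 °C. Giant cell formation was then examined microscopically.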

[4] = test system: Human immunodeficiency virus 2; experiment: Inhibition of human immunodeficiency virus-2 (HIV-2) induced cytopathicity in CEM cells; format: functional, organism-based; conditions: Human immunodeficiency virus 2, CCRF-CEM
Human alphaherpesvirus 3 [5] = experiment: Antiviral activity in TK+ varicella zoster virus (VZV) YS strain in HEL cell culture; format: functional, organism-based; conditions: Human alphaherpesvirus 3, HEL
[6] = Antiviral activity against thymidine kinase deficient herpes simplex virus-1 HSV-1 TK- VMW-1837 strain in E6SM cell culture; format: functional, cell-based; conditions: Human alphaherpesvirus 1, E6SM; in short: as §1
Human alphaherpesvirus 1 = experiment: Antiviral activity against thymidine kinase deficient herpes simplex virus-1 HSV-1 TK- B2006 strain in E6SM cell culture; format: functional, organism-based; conditions: Human alphaherpesvirus 1, E6SM; in short: as §1
[7] = test system: Human immunodeficiency virus 1; experiment: Inhibition of human immunodeficiency virus-1 (HIV-1) induced cytopathicity in human MT-4 cells; format: functional, organism-based; conditions: Human immunodeficiency virus 1, MT4
In short: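 MT-4 cells (~4 × 10⁵ cells/mL) were infected with HIV-1(IIIB) at 100 CCID50 per µL. Infected cells were seeded into wells containing compound dilutions and incubated 5 days at 37 °C. Viable cells were then counted by trypan blue exclusion in a blood cell counting chamber.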

Human alphaherpesvirus 3 [8] = experiment: Antiviral activity in TK+ varicella zoster virus (VZV) 07/1 strain in HEL cell culture; format: functional, organism-based; conditions: Human alphaherpesvirus 3, HEL
Cytomegalovirus = experiment: Antiviral activity against cytomegalovirus (CMV) Davis strain in HEL cell culture; format: functional, organism-based; conditions: Human betaherpesvirus 5, HEL; in short: as §1
[9] = Antiviral activity against herpes simplex virus-1 KOS in E6SM cell culture; format: functional, cell-based; conditions: Human alphaherpesvirus 1, E6SM; in short: as §1
Human betaherpesvirus 5 = experiment: Antiviral activity against cytomegalovirus (CMV) AD169 strain in HEL cell culture; format: functional, organism-based; conditions: Human betaherpesvirus 5, HEL; in short: as §1
Vaccinia virus = experiment: Antiviral activity against vaccinia virus (VV) in E6SM cell culture; format: functional, organism-based; conditions: Orthopoxvirus vaccinia

Structure (SMILES)	IC50 (Human alphaherpesvirus 2) [µg/mL]	IC50 (Human alphaherpesvirus 3 [1]) [µg/mL]	IC50 [2] [µg/mL]	IC50 [3] [µg/mL]	IC50 [4] [µg/mL]	IC50 (Human alphaherpesvirus 3 [5]) [µg/mL]	IC50 [6] [µg/mL]	IC50 (Human alphaherpesvirus 1) [µg/mL]	IC50 [7] [µg/mL]	IC50 (Human alphaherpesvirus 3 [8]) [µg/mL]	IC50 (Cytomegalovirus) [µg/mL]	IC50 [9] [µg/mL]	IC50 (Human betaherpesvirus 5) [µg/mL]	IC50 (Vaccinia virus) [µg/mL]
C[C@H](Cn1nnc2c(O)nc(N)nc21)OCP(=O)(O)O	20 (≈ 65.7 µM)	40 (≈ 131 µM)	0.43 (≈ 1.41 µM)	2 (≈ 6.57 µM)	2 (≈ 6.57 µM)	28 (≈ 92 µM)	20 (≈ 65.7 µM)	> 100	2.42 (≈ 7.96 µM)	20 (≈ 65.7 µM)	35 (≈ 115 µM)	20 (≈ 65.7 µM)	50 (≈ 164 µM)	> 100
Nc1nc(N)c2nnn(C[C@@H](CF)OCP(=O)(O)O)c2n1	–	> 50	14.9 (≈ 46.4 µM)	50 (≈ 156 µM)	50 (≈ 156 µM)	> 50	> 400	> 400	–	> 50	> 50	> 400	> 50	> 400
Nc1ncnc2nn(C[C@H](O)CO)nc12	–	> 40	> 100	> 100	> 100	–	–	–	–	–	–	> 200	> 100	–
Nc1nc(O)c2nn(CCOCP(=O)(O)O)nc2n1	> 300	40 (≈ 138 µM)	> 40	> 100	> 100	40 (≈ 138 µM)	> 300	> 400	> 100	> 40	> 40	> 400	> 100	150 (≈ 517 µM)
Nc1nc(N)c2nn(C[C@@H](CF)OCP(=O)(O)O)nc2n1	–	> 50	> 200	> 100	> 100	> 50	> 400	> 400	–	> 50	> 50	> 400	> 50	> 400
Nc1ncnc2nn(CCOCP(=O)(O)O)nc12	> 400	> 100	> 100	–	–	> 100	> 400	> 400	> 100	> 100	> 100	> 400	> 100	> 400
Nc1ncnc2c1nnn2C[C@H](O)CO	–	> 40	> 100	> 100	> 100	> 40	–	–	–	> 40	–	> 200	> 100	–
C[C@H](Cn1nc2nc(N)nc(N)c2n1)OCP(=O)(O)O	> 200	> 50	28.4 (≈ 93.7 µM)	> 100	> 100	> 50	> 200	200 (≈ 660 µM)	> 100	> 50	> 50	> 100	> 50	> 100
C[C@H](Cn1nc2nc(N)nc(O)c2n1)OCP(=O)(O)O	> 400	> 20	> 40	20 (≈ 65.7 µM)	20 (≈ 65.7 µM)	> 20	> 400	> 400	20 (≈ 65.7 µM)	–	> 50	> 100	> 50	> 400
Nc1nc(N)c2nnn(CCOCP(=O)(O)O)c2n1	150 (≈ 519 µM)	> 40	0.75 (≈ 2.59 µM)	–	–	> 40	150 (≈ 519 µM)	150 (≈ 519 µM)	45.8 (≈ 158 µM)	> 40	> 40	70 (≈ 242 µM)	> 40	> 400
Nc1ncnc2c1nnn2CCOCP(=O)(O)O	> 200	> 100	12.1 (≈ 44.1 µM)	–	–	> 100	> 200	> 200	> 100	> 100	> 100	> 200	> 100	> 400
Nc1ncnc2c1nnn2C[C@@H](CF)OCP(=O)(O)O	> 400	> 40	> 200	> 100	> 100	> 40	> 400	> 400	–	> 40	> 40	> 400	> 40	> 400
Nc1ncnc2nn(C[C@@H](CF)OCP(=O)(O)O)nc12	–	> 10	13.1 (≈ 42.8 µM)	–	–	> 10	–	> 40	15 (≈ 49 µM)	> 10	> 400	> 40	> 400	> 40
Nc1nc(N)c2nnn(C[C@H](O)CO)c2n1	–	> 50	> 40	> 100	> 100	> 50	–	–	–	> 50	–	> 100	> 50	–
CC(C)OP(=O)(CO[C@H](CO)Cn1nc2ncnc(N)c2n1)OC(C)C	> 400	> 50	–	–	–	> 50	> 400	> 400	–	–	> 50	> 400	> 50	> 400
Nc1ncnc2nn(C[C@@H](CO)OCP(=O)(O)O)nc12	> 400	> 100	> 100	–	–	> 100	> 400	150 (≈ 493 µM)	> 100	> 100	> 200	> 400	> 200	> 400
Nc1nc2c(ncn2COCCO)c(=O)[nH]1 [ACYCLOVIR]	–	–	–	–	–	–	–	–	–	–	–	0.015 (≈ 0.0666 µM)	13 (≈ 57.7 µM)	–
Cc1cn([C@H]2C[C@H](N=[N+]=[N-])[C@@H](CO)O2)c(=O)[nH]c1=O [ZIDOVUDINE]	–	–	0.02 (≈ 0.0748 µM)	0.005 (≈ 0.0187 µM)	0.008 (≈ 0.0299 µM)	–	–	–	–	–	–	–	–	–
